Active and inactive are the calls of the source. The rule behind the calls is not given here.
Columns and labels:
[1] = test system: NG108-15; assay: Agonist activity at AT2 receptor in mouse/rat NG108-15 cells assessed as neurite growth at 10 nM after 3 days in presence of PD123319 by phase contrast microscopic analysis; format: cell-based
How it was run: (§1)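 NG108-15 neuroblastoma x glioma cells, passages 18–25, in DMEM with 10% FBS and HAT at 37 °C, 7% CO2. Seeded at 3.6 × 10^4 cells per 35 mm dish. Dosed once daily for 3 days starting 24 h after plating; where used, 10 μM PD 123319 was added 30 min before compound. On day 4, phase-contrast micrographs were taken. Cells with a neurite longer than the cell body were scored as % of at least 400 cells. Three independent experiments in duplicate, two-way ANOVA.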

[2] = test system: NG108-15; assay: Agonist activity at AT2 receptor in mouse/rat NG108-15 cells assessed as neurite growth at 10 nM after 3 days by phase contrast microscopic analysis; format: cell-based; how it was run: as §1
[3] = Displacement of [125I]-Ang2 from AT2 receptor in porcine uterine myometrial membranes after 1.5 hrs by gamma scintillation gamma scintillation counting analysis; parameters: species or system Sus scrofa
How it was run: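 Pig uterine myometrial membranes (10 mg original tissue per tube) with 1 μM losartan to block AT1. Incubated 25 °C for 1.5 h, then filtered and counted by γ-counter. Nonspecific binding with 1 μM Ang II.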

[4] = test system: NG108-15; assay: Antagonist activity at AT2 receptor in mouse/rat NG108-15 cells assessed as inhibition of angiotensin-2 induced neurite growth at 10 nM after 3 days in presence of angiotensin-2 by phase contrast microscopic analysis; format: cell-based
How it was run: (§2)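 NG108-15 cells seeded at 3.6 × 10^4 per 35 mm dish. Compound given once daily for 3 days, starting 24 h after plating, 30 min before 100 nM Ang II. On day 4, phase-contrast micrographs were taken. Cells bearing a neurite longer than the cell body were counted as % of at least 400 cells. Three independent experiments in duplicate, two-way ANOVA.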

[5] = test system: NG108-15; assay: Antagonist activity at AT2 receptor in mouse/rat NG108-15 cells assessed as inhibition of angiotensin-2 induced neurite growth at 100 nM after 3 days in presence of angiotensin-2 by phase contrast microscopic analysis; format: cell-based; how it was run: as §2

For `CCCCOC(=O)NS(=O)(=O)c1ccc2c(c1-c1ccc(Cn3ccnc3)cc1)CCC2C(C)C` (single isomer, unassigned; (-)) [listing 1 of 2 here], the Activity [1] was “inactive” and the Activity [2] was “Active”.

With `CCCCOC(=O)NS(=O)(=O)c1ccc2c(c1-c1cccc(Cn3ccnc3)c1)CCC2C(C)C` (stereo in doubt; 8b) [listing 1 of 2 here] the Ki [3] was 53.5 nM.

Work on `CCCCOC(=O)NS(=O)(=O)c1cc2c(cc1-c1cccc(Cn3ccnc3)c1)CCC2C(C)C` (single isomer, unassigned; (+)) [listing 1 of 2 here] yielded a Ki [3] of 3.2 nM.

With `CCCCOC(=O)NS(=O)(=O)c1cc2c(cc1-c1cccc(Cn3ccnc3)c1)CCC2C(C)C` (single isomer, unassigned; (-)) [listing 1 of 2 here] the Activity [1] was “inactive” and the Activity [2] was “Active”.

With `CCCCOC(=O)NS(=O)(=O)c1ccc2c(c1-c1cccc(Cn3ccnc3)c1)CCC2C(C)C` (single isomer, unassigned; (-)) [listing 1 of 2 here] the Ki [3] was 223 nM.

With `CCCCOC(=O)NS(=O)(=O)c1ccc2c(c1-c1ccc(Cn3ccnc3)cc1)CCC2C(C)C` (single isomer, unassigned; (+)) [listing 1 of 2 here] the inhibition [4] was “Active” and the inhibition [5] was “Active”.

In the case of `CCCCOC(=O)NS(=O)(=O)c1cc2c(cc1-c1ccc(Cn3ccnc3)cc1)CCC2C(C)C` (single isomer, unassigned; (+)) [listing 1 of 2 here], the Activity [1] is reported as “inactive” and the Activity [2] is reported as “Active”.

In the case of `CCCCOC(=O)NS(=O)(=O)c1ccc2c(c1-c1cccc(Cn3ccnc3)c1)CCC2C(C)C` (stereo in doubt; 8b) [listing 2 of 2 here], the inhibition [4] is reported as “Active” and the inhibition [5] is reported as “Active”.

Work on `CCCCOC(=O)NS(=O)(=O)c1cc2c(cc1-c1ccc(Cn3ccnc3)cc1)CCC2C(C)C` (single isomer, unassigned; (+)) [listing 2 of 2 here] yielded a Ki [3] of 2.2 nM.

For `CCCCOC(=O)NS(=O)(=O)c1cc2c(cc1-c1ccc(Cn3ccnc3)cc1)CCC2C(C)C` (single isomer, unassigned; (-)) [listing 1 of 2 here], the Ki [3] was 5.9 nM.

In the case of `CCCCOC(=O)NS(=O)(=O)c1ccc2c(c1-c1cccc(Cn3ccnc3)c1)CCC2C(C)C` (single isomer, unassigned; (-)) [listing 2 of 2 here], the inhibition [4] is reported as “Active” and the inhibition [5] is reported as “Active”.

For `CCCCOC(=O)NS(=O)(=O)c1ccc2c(c1-c1ccc(Cn3ccnc3)cc1)CCC2C(C)C` (single isomer, unassigned; (-)) [listing 2 of 2 here], the Ki [3] was 127 nM.

For `CCCCOC(=O)NS(=O)(=O)c1cc2c(cc1-c1cccc(Cn3ccnc3)c1)CCC2C(C)C` (single isomer, unassigned; (+)) [listing 2 of 2 here], the inhibition [4] was “Active” and the inhibition [5] was “Active”.

With `CCCCOC(=O)NS(=O)(=O)c1cc2c(cc1-c1ccc(Cn3ccnc3)cc1)CCC2C(C)C` (single isomer, unassigned; (-)) [listing 2 of 2 here] the Activity [1] was “inactive” and the Activity [2] was “Active”.

Work on `CCCCOC(=O)NS(=O)(=O)c1cc2c(cc1-c1cccc(Cn3ccnc3)c1)CCC2C(C)C` (single isomer, unassigned; (-)) [listing 2 of 2 here] yielded a Ki [3] of 7 nM.

Work on `CCCCOC(=O)NS(=O)(=O)c1ccc2c(c1-c1ccc(Cn3ccnc3)cc1)CCC2C(C)C` (single isomer, unassigned; (+)) [listing 2 of 2 here] yielded a Ki [3] of 2.8 nM.
